Test results published in ChEMBL document CHEMBL3425488, “Novel histone deacetylase inhibitors induce growth arrest, apoptosis, and differentiation in sarcoma cancer stem cells” (J Med Chem, 2015).
Activity calls are given as the source filed them. The rule behind the calls is not given here.

What was measured:
[1] = Cytotoxicity against human MG63 cells assessed as inhibition of cell viability after 72 hrs by MTT assay; assay type: functional, MG-63
Summary of the method: (§1)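 Stem-like cells were taken from sarcosphere cultures and exposed for 72 h to concentrations from 100 μM down to 0.1 μM. Viability was compared with cells given DMSO vehicle alone. IC50 was calculated by linear regression of the dose-response curves.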

[2] = Cytotoxicity against human SK-ES-1 cells assessed as inhibition of cell viability after 72 hrs by MTT assay; assay type: functional, SK-ES1; summary of the method: as §1
MG-63 = assay: Cytotoxicity against human MG63 cells assessed as cell viability at 10 to 100 uM after 72 hrs by MTT assay; assay type: functional, cell-based
Summary of the method: (§2)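 Sarcosphere-derived CSC cultures exposed 72 h to concentrations from 100 μM down to 0.1 μM. Viability compared with DMSO-only treated cells. IC50 calculated by linear regression.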

HOS = assay: Cytotoxicity against HOS cells assessed as cell viability at 10 to 100 uM after 72 hrs by MTT assay; assay type: functional, cell-based; settings: Homo sapiens
RD = assay: Cytotoxicity against human RD cells assessed as cell viability at 10 to 100 uM after 72 hrs by MTT assay; assay type: functional, cell-based
SK-ES1 = assay: Cytotoxicity against human SK-ES-1 cells assessed as cell viability at 10 to 100 uM after 72 hrs by MTT assay; assay type: functional, cell-based; summary of the method: as §2
A673 = assay: Cytotoxicity against human A673 cells assessed as cell viability at 10 to 100 uM after 72 hrs by MTT assay; assay type: functional, cell-based; summary of the method: as §2
A204 = assay: Cytotoxicity against human A204 cells assessed as cell viability at 10 to 100 uM after 72 hrs by MTT assay; assay type: functional, cell-based

| Compound | INH [1] | INH [2] | Activity (MG-63) | Activity (HOS) | Activity (RD) | Activity (SK-ES1) | Activity (A673) | Activity (A204) |
| --- | --- | --- | --- | --- | --- | --- | --- | --- |
| Cn1c(/C=C/C(=O)NO)ccc1/C=C/C(=O)c1cccc(F)c1 | 38.3 µM | 50.7 µM | – | – | – | – | – | – |
| O=c1nc2oc3ccc4ccccc4c3cc-2c(=O)n1-c1ccccc1 | – | – | Active | Active | Active | Active | Active | Active |
